Test results as given in ChEMBL document CHEMBL3085685, “In vitro and in vivo antileishmanial and trypanocidal studies of new N-benzene- and N-naphthalenesulfonamide derivatives” (J Med Chem, 2013).

How the values were obtained:
Leishmania braziliensis = test: Leishmanicidal activity against extracellular promastigote stage of Leishmania braziliensis 2903 assessed as reduction of parasite load after 48 hrs by resazurin dye-based fluorometric analysis; type: functional, organism-based
In short: (§1)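 Log-phase promastigotes cultured in Schneider's medium with 20% heat-inactivated FBS at 26 °C, 2.5 × 10^5 per well. DMSO-dissolved compounds added as 2-fold serial dilutions, final DMSO ≤0.2% (v/v), 48 h at 26 °C. Growth read by 2.5 mM resazurin stock, fluorescence 535/590 nm. Triplicate; IC50 by probit analysis.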

Leishmania infantum [1] = test: Leishmanicidal activity against extracellular promastigote stage of Leishmania infantum MCAN/ES/96/BCN150 assessed as reduction of parasite load after 48 hrs by resazurin dye-based fluorometric analysis; type: functional, organism-based; in short: as §1
Leishmania guyanensis = test: Leishmanicidal activity against extracellular promastigote stage of Leishmania guyanensis 141/93 assessed as reduction of parasite load after 48 hrs by resazurin dye-based fluorometric analysis; type: functional, organism-based; in short: as §1
[2] = Cytotoxicity against mouse J774 cells assessed as reduction of cell viability after 24 hrs by resazurin dye-based fluorometric analysis
In short: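 J774 macrophages in RPMI 1640 with 10% heat-inactivated FBS, seeded at 5 × 10^4 cells/well and attached 24 h at 37 °C, 5% CO2. Medium swapped for drug dilutions for 24 h. Then 2.5 mM resazurin stock added for 3 h, fluorescence read at 535 nm excitation / 590 nm emission. Triplicate; CC50 from probit analysis.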

Leishmania amazonensis [3] = test: Leishmanicidal activity against extracellular promastigote stage of Leishmania amazonensis MHOM/Br/79/Maria assessed as reduction of parasite load after 48 hrs by resazurin dye-based fluorometric analysis; type: functional, organism-based; in short: as §1
Trypanosoma cruzi = test: Trypanocidal activity against extracellular epimastigote stage of Trypanosoma cruzi CL-B5 assessed as reduction of parasite load after 72 hrs by CPRG-based colorimetric analysis
[4] = Cytotoxicity against mouse NCTC-929 cells assessed as reduction of cell viability after 24 hrs by resazurin dye-based […]
In short: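 NCTC clone 929 fibroblasts in DMEM with 10% FBS and 2 mM L-glutamine, plated at 3 × 10^4 cells/well and grown overnight at 37 °C, 5% CO2. Compounds in fresh medium for 24 h, then 2 mM resazurin solution added for 3 h. Absorbance read at 570 and 595 nm; CC50 taken as 50% viability loss versus untreated cells, by probit analysis.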

Leishmania infantum [5] = test: Leishmanicidal activity against intracellular amastigote stage of Leishmania infantum MCAN/ES/96/BCN150 infected in mouse J774 cells assessed as reduction of parasite load after 48 hrs by resazurin dye-based fluorometric analysis; type: functional, organism-based; conditions: Leishmania infantum, MCAN/ES/96/BCN150, J774, 48 h; read-out: IC50
In short: (§2)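 J774 macrophages (5 × 10^4/well) infected with stationary promastigotes at 1:10, 24 h at 33 °C then 24 h at 37 °C, 5% CO2, and washed free of promastigotes. Then 2-fold serial dilutions in triplicate for 48 h at 37 °C. Cells lysed with RPMI with 0.048% HEPES and 0.006% SDS, transformed in Schneider's 3 days at 26 °C, resazurin 3 h, fluorescence 535/590 nm.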

Leishmania amazonensis [6] = test: Leishmanicidal activity against intracellular amastigote stage of Leishmania amazonensis MHOM/Br/79/Maria infected in mouse J774 cells assessed as reduction of parasite load after 48 hrs by resazurin dye-based fluorometric analysis; type: functional, organism-based; conditions: Leishmania amazonensis, MHOM/Br/79/Maria, J774, 48 h; read-out: IC50; in short: as §2
[7] = Leishmania braziliensis, 2903, 48 h, read-out: IC50
[8] = Leishmania infantum, MCAN/ES/96/BCN150, 48 h, read-out: IC50
[9] = Leishmania guyanensis, 141/93, 48 h, read-out: IC50
[10] = Leishmania amazonensis, MHOM/Br/79/Maria, 48 h, read-out: IC50
[11] = Trypanosoma cruzi, CL-B5, 72 h, read-out: IC50

SMILES: O=S(=O)(Nc1ccc2nccnc2c1)c1ccc(Cl)cc1
- IC50 (Leishmania braziliensis; [7]): 80.9 µM
- IC50 (Leishmania infantum [1]; [8]): 51.5 µM
- IC50 (Leishmania guyanensis; [9]): 25.9 µM
- CC50 at 24 h [2]: 23.8 µM
- IC50 (Leishmania amazonensis [3]; [10]): 46.2 µM

SMILES: O=[N+]([O-])c1ccc(S(=O)(=O)Nc2nccc3ccccc23)cc1
- IC50 (Leishmania braziliensis; [7]): 42.5 µM
- IC50 (Leishmania infantum [1]; [8]): 39.5 µM
- IC50 (Trypanosoma cruzi; [11]): 136 µM
- IC50 (Leishmania guyanensis; [9]): 24.6 µM
- CC50 at 24 h [2]: 41.3 µM
- IC50 (Leishmania amazonensis [3]; [10]): 27 µM

SMILES: O=[N+]([O-])c1ccc(S(=O)(=O)Nc2ncccn2)cc1
- IC50 (Leishmania braziliensis; [7]): 48.8 µM
- IC50 (Leishmania infantum [1]; [8]): 76.4 µM
- IC50 (Trypanosoma cruzi; [11]): 156 µM
- IC50 (Leishmania guyanensis; [9]): 46.4 µM
- CC50 at 24 h [2]: ≥ 300 µM
- IC50 (Leishmania amazonensis [3]; [10]): 68.6 µM

SMILES: O=S(=O)(Nc1ccc2[nH]ncc2c1)c1cccc2ccccc12
- IC50 (Leishmania braziliensis; [7]): 39.7 µM
- IC50 (Leishmania infantum [1]; [8]): 37.3 µM
- IC50 (Leishmania guyanensis; [9]): 52.8 µM
- CC50 at 24 h [2]: 30 µM
- IC50 (Leishmania amazonensis [3]; [10]): 37.7 µM

SMILES: O=S(=O)(c1cccc2ccccc12)N1CCc2ccccc2C1
- IC50 (Leishmania braziliensis): Not Active
- IC50 (Leishmania infantum [1]): Not Active
- IC50 (Trypanosoma cruzi; [11]): 114 µM
- IC50 (Leishmania guyanensis): Not Active
- CC50 at 24 h [2]: ≥ 300 µM
- CC50 at 24 h [4]: > 310 µM
- IC50 (Leishmania amazonensis [3]): Not Active

SMILES: O=C(Cn1ccnc1[N+](=O)[O-])NCc1ccccc1 [BENZNIDAZOLE]
- CC50 at 24 h [2]: ≥ 300 µM
- CC50 at 24 h [4]: > 194 µM

SMILES: CCCCCCCCCCCCCCCCOP(=O)([O-])OCC[N+](C)(C)C [MILTEFOSINE]
- IC50 (Leishmania braziliensis; [7]): 7.6 µM
- IC50 (Leishmania infantum [1]; [8]): 17.6 µM
- IC50 (Leishmania infantum [5]): 23.7 µM
- IC50 (Leishmania guyanensis; [9]): 44.6 µM
- IC50 (Leishmania amazonensis [6]): 20.9 µM
- CC50 at 24 h [2]: 136 µM
- IC50 (Leishmania amazonensis [3]; [10]): 34.1 µM

SMILES: O=[N+]([O-])c1ccc(S(=O)(=O)Nc2ccc3nccnc3c2)cc1
- IC50 (Leishmania braziliensis; [7]): 60.8 µM
- IC50 (Leishmania infantum [1]; [8]): 81.7 µM
- IC50 (Trypanosoma cruzi): Not Active
- IC50 (Leishmania guyanensis; [9]): 101 µM
- CC50 at 24 h [2]: ≥ 300 µM
- IC50 (Leishmania amazonensis [3]; [10]): 198 µM

SMILES: Cc1cc2cc(NS(=O)(=O)c3ccc(Cl)cc3)ccc2[nH]1
- IC50 (Leishmania braziliensis; [7]): 23 µM
- IC50 (Leishmania infantum [1]; [8]): 12.4 µM
- IC50 (Leishmania guyanensis; [9]): 10.4 µM
- CC50 at 24 h [2]: 195 µM
- IC50 (Leishmania amazonensis [3]; [10]): 18.2 µM

SMILES: O=[N+]([O-])c1ccc(S(=O)(=O)Nc2ccc3[nH]ncc3c2)cc1
- IC50 (Leishmania braziliensis; [7]): 80.8 µM
- IC50 (Leishmania infantum [1]; [8]): 61.3 µM
- IC50 (Leishmania guyanensis; [9]): 140 µM
- CC50 at 24 h [2]: 133 µM
- IC50 (Leishmania amazonensis [3]; [10]): 66.7 µM

SMILES: O=[N+]([O-])c1ccc(S(=O)(=O)Nc2ccc3ncsc3c2)cc1
- IC50 (Leishmania braziliensis; [7]): 31 µM
- IC50 (Leishmania infantum [1]; [8]): 85.5 µM
- IC50 (Trypanosoma cruzi): Not Active
- IC50 (Leishmania guyanensis; [9]): 53.7 µM
- CC50 at 24 h [2]: ≥ 300 µM
- IC50 (Leishmania amazonensis [3]; [10]): 89.6 µM

SMILES: Cc1cc2cc(NS(=O)(=O)c3ccc(F)cc3)ccc2[nH]1
- IC50 (Leishmania braziliensis; [7]): 42.7 µM
- IC50 (Leishmania infantum [1]; [8]): 34.5 µM
- IC50 (Leishmania guyanensis; [9]): 117 µM
- CC50 at 24 h [2]: 40.4 µM
- IC50 (Leishmania amazonensis [3]; [10]): 12.5 µM
